Results pooled from the literature.
Compare with care: the assays were run in different laboratories.
PPO3: PPO3 (Agaricus bisporus, UniProt C7FF04)
HTR2A: 5-hydroxytryptamine receptor 2A (HTR2A, Homo sapiens, UniProt P28223)

Structure (SMILES) | target | test | conditions | inhibition
COc1cc(/C=C/C(=O)O)ccc1OCc1cn(CC(=O)NCCc2ccccc2)nn1 | PPO3 | enzyme activity, inhibitor | 40 µM | 10.4%
CC[C@H](C)[C@@H](C(=O)N1CCC[C@H]1c1nccs1)N(C)C(=O)[C@H](CC(C)C)N(C)C(=O)[C@H](Cc1ccc(OC)cc1)N(C)C(=O)/C=C(\C)OC | Cannabinoid receptor 1 (CNR1, Homo sapiens, UniProt P21554) | β-arrestin recruitment, antagonist | 20 µM | 53%
COc1cc(/C=C/C(=O)O)ccc1OCc1cn(CC(=O)Nc2ccc([N+](=O)[O-])cc2)nn1 | PPO3 | enzyme activity, inhibitor | 40 µM | 14%
COc1cc2c3c(c1OC)-c1c(OC)ccc(Cl)c1CC3N(C)CC2 (racemic) | HTR2A | ligand displacement, radioligand | 10 µM | 70%
c1cncc([C@@H]2CCCN2)c1 | HTR2A | ligand displacement | 50 µM | -7.27%
COc1cc2c3c(c1OC)-c1c(OC)ccc(Br)c1CC3N(C)CC2 (stereo not drawn) | HTR2A | ligand displacement, radioligand | 10 µM | 80%
CN1CCC[C@H]1c1cccnc1 | Kappa-type opioid receptor (OPRK1, Homo sapiens, UniProt P41145) | ligand displacement | 50 µM | -10.9%
COc1cc(/C=C/C(=O)O)ccc1OCc1cn(CC(=O)Nc2ccccc2)nn1 | PPO3 | enzyme activity, inhibitor | 40 µM | 10.4%
COc1cc2c3c(c1OC)-c1c(OC)ccc(O)c1CC3N(C)CC2 (stereo not drawn) | HTR2A | ligand displacement, radioligand | 10 µM | 36%
CC(C)CC(=O)OC[C@H]1O[C@@](C#N)(c2ccc3c(N)ncnn23)[C@H](O)[C@@H]1O | HTR2A | cell-free assay | 20 µM | 5%
COc1cc2c(cc1OC)-c1c(OC)c(OC)cc3c1[C@H](C2)N(C)CC3 (racemic) | HTR2A | ligand displacement, radioligand | 10 µM | 34%
COc1cc(/C=C/C(=O)O)ccc1OCc1cn(CC(=O)Nc2ccccc2Cl)nn1 | PPO3 | enzyme activity, inhibitor | 40 µM | 16.2%
